These results are taken from paper PMC12949657 (Journal of medicinal chemistry, 2024).

Each structure is given as a SMILES string. Converted amounts (≈) assume the structure as drawn. A value given as a limit tells only on which side of the number the result lay.

The nature of data set [1]: Mouse snapshot 5 h PK study. The conditions noted are these: female, CD-1, mouse, plasma, po, 25 mg/kg. It is filed as in vivo. An outline of the steps:
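Two female CD-1 mice received a single oral 25 mg/kg dose in 5% DMA/60% PEG300/35% D5W. Blood was collected into K2EDTA pre-dose and at 0.5, 1, 3 and 5 h, kept on ice, and spun to plasma stored at −80 °C. Quantitation was by LC-MS/MS against plasma standard curves (1/x² weighting) after acetonitrile/methanol precipitation with verapamil internal standard. AUC was calculated by trapezoidal integration.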

Data set [2] deals with Enterococcus faecium NCTC 7171 (ATCC 19434). As to the kind of experiment: Antibacterial growth inhibition. It is filed as cell-based. The conditions noted are these: ATCC19434|NCTC7171, read-out: E. faecium MIC.
The test system of a further data set is Staphylococcus aureus. As to the kind of experiment: MIC assay, S. aureus. It is filed as cell-based.
Another data set concerns the target T1, CYP1A2 (Homo sapiens, UniProt P05177).
T1 sequence (P05177 1-516): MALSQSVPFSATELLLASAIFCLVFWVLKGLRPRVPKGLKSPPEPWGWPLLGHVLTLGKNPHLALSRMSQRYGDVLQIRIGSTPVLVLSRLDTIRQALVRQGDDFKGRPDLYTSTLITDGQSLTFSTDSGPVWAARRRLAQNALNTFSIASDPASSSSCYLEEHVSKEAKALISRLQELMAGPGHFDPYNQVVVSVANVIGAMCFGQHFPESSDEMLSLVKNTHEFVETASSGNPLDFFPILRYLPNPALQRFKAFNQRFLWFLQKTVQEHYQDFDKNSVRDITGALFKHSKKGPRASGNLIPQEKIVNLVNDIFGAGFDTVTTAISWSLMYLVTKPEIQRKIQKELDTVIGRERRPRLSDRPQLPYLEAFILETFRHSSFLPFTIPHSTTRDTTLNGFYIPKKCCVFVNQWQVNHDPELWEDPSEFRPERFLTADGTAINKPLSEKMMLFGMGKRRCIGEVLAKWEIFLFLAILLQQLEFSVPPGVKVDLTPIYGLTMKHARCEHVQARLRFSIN
As to the kind of experiment: Human cytochrome P450 inhibition assay, 1A2. It counts as in vitro ADME. The conditions noted are these: human liver microsomes, 0 – 50 μM.

The test system of data set [3] is E. faecium NCTC 7171. As to the kind of experiment: Griess assay for intrabacterial NO release. It is filed as cell-based, Enterococcus faecium. The note with it: 100 μM, 24 h and 48 h. The procedure, abridged: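 E. faecium NCTC 7171 was started from a single colony in Mueller-Hinton medium and grown to OD600 0.4. The culture was split into untreated, test compound (100 μM) and DEA-NONOate (100 μM) batches. At 24 h and 48 h, samples were centrifuged and supernatants mixed with fresh Griess reagent for 30 min at rt. A548 was read, and nitrite was estimated against sodium nitrite standards (50–0.78 μM, 2-fold, in Mueller-Hinton).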

A short description of data set [4]: Mouse dose tolerability/proportionality study. It is filed as in vivo.
Another data set relates to E. faecium EN 2966. As to the kind of experiment: MIC assay, vancomycin-resistant E. faecium EN 2966. It is filed as cell-based, Enterococcus faecium.
Data set [5] has as its system E. faecium NCTC 7171. Put plainly: Minimum bactericidal concentration. It is filed as cell-based. The note with it: Enterococcus faecium, NCTC7171, read-out: minimal bactericidal concentration (MBC). The procedure, abridged:
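MBC was taken from the broth microdilution MIC plate. Mid-log E. faecium (OD600 0.2–0.3) was diluted 1:1000 into cation-adjusted Mueller-Hinton II broth with 1% IsoVitaleX, with test compound typically at 200–0.1 μg/mL, and incubated overnight at 37 °C. Wells were mixed, serially diluted 10-fold in DPBS and plated on Mueller-Hinton plus 1% IsoVitaleX agar. Colonies were counted after 2 d at 37 °C.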

The subject of the next data set is Klebsiella pneumoniae. As to the kind of experiment: MIC assay, K. pneumoniae. It is filed as cell-based.
A further data set addresses CYP2C19 (Homo sapiens, UniProt P33261). As to the kind of experiment: Human cytochrome P450 inhibition assay, 2C19. It counts as in vitro ADME. The note with it: human liver microsomes, 0 – 50 μM. Background: Liver microsomes are vesicles of endoplasmic reticulum, rich in cytochrome P450 enzymes.
Another data set has as its target CYP2D6 (Homo sapiens, UniProt P10635). As to the kind of experiment: Human cytochrome P450 inhibition assay, 2D6. It is filed as in vitro ADME. The note with it: human liver microsomes, 0 – 50 μM.
A short description of data set [6]: Mouse plasma protein binding. It is filed as in vitro ADME.
The next data set has as its system Pseudomonas aeruginosa. As to the kind of experiment: MIC assay, P. aeruginosa. It is filed as cell-based.
Data set [7] is described as follows: Human plasma protein binding. It is filed as in vitro ADME.
The target in another data set is CYP3A4 (Homo sapiens, UniProt P08684). As to the kind of experiment: Human cytochrome P450 inhibition assay, 3A4. It counts as in vitro ADME. The note with it: human liver microsomes, 0 – 50 μM.
Sequence of CYP3A4 (P08684 whole entry): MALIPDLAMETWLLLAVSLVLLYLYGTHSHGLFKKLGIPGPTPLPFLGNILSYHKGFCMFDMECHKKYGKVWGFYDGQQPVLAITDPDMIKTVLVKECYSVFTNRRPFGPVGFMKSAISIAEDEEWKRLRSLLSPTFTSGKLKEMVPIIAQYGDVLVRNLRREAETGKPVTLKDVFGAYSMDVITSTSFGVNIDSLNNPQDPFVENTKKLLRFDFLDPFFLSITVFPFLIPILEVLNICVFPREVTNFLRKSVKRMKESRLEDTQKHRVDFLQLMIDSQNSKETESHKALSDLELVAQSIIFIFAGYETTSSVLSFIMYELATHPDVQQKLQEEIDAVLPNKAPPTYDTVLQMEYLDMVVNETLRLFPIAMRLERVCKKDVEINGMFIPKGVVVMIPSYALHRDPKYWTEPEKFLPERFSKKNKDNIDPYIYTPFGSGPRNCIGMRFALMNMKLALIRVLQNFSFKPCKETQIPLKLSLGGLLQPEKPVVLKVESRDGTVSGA
In another data set the test system is Acinetobacter baumannii. As to the kind of experiment: MIC assay, A. baumannii. It is filed as cell-based.
The next data set addresses CYP2C9 (Homo sapiens, UniProt P11712). As to the kind of experiment: Human cytochrome P450 inhibition assay, 2C9. It counts as in vitro ADME. The conditions noted are these: human liver microsomes, 0 – 50 μM.
In a further data set the test system is E. faecium. The conditions noted are these: cited from earlier work.

Sequence of CYP2C9 (P11712 whole entry): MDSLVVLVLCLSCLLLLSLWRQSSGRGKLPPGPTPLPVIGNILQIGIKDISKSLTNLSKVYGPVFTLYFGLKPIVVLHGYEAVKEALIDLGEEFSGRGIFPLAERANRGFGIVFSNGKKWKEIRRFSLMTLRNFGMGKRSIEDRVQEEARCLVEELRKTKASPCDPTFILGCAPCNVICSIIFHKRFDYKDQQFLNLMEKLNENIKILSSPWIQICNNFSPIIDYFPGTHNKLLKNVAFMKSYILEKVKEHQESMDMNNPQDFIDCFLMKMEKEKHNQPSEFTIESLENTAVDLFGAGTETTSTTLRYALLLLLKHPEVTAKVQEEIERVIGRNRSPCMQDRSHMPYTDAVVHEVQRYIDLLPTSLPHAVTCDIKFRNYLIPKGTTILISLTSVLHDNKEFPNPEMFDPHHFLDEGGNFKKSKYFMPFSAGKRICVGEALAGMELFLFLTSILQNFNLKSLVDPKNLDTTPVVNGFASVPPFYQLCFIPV
Sequence of CYP2D6 (P10635 whole entry): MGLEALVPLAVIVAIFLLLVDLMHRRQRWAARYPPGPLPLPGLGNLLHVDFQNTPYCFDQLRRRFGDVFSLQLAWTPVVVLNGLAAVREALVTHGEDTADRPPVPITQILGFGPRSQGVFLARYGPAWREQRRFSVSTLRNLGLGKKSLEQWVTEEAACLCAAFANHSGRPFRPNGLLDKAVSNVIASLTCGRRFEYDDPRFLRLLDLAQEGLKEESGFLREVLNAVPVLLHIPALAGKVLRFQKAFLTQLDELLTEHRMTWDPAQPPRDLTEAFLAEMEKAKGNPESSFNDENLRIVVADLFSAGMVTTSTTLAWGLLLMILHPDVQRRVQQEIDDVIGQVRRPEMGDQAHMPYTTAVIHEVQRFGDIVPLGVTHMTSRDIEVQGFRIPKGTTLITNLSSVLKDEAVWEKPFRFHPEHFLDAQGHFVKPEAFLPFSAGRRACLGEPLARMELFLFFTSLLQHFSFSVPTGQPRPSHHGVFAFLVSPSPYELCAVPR
Sequence of CYP2C19 (P33261 whole entry): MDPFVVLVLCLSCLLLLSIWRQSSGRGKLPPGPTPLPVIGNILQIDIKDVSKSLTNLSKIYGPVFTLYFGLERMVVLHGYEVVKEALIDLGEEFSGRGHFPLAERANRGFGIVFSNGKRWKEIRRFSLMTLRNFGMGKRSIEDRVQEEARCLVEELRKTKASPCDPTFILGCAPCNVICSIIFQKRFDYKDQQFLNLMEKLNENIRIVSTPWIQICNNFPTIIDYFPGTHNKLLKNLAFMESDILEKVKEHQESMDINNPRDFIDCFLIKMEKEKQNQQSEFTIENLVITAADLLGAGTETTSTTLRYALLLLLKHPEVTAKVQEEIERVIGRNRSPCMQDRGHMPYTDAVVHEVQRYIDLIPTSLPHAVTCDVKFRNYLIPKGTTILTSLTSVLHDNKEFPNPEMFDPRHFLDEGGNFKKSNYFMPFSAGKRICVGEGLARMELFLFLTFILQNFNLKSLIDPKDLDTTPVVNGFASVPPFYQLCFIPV

A word on the AUC(0-t): it is exposure summed from dosing to a finite time, without extrapolation to infinity. A higher AUC(0-t) goes with high exposure. `O=C(NNC(=O)c1cc2cc(Cl)cc(Cl)c2s1)c1ccc([N+](=O)[O-])o1` [Compound 22] had an AUC(0-t) in data set [1] of 43800 ng·h/mL.
The same measure, in the same setting: then `O=C(NNC(=O)c1cc2cc(C(F)(F)F)cc(Cl)c2s1)c1ccc([N+](=O)[O-])o1` [Compound 25], with 111000 ng·h/mL.
What is called MIC is the lowest concentration found to suppress growth. With `O=C(NNC(=O)c1cc2ccccc2s1)c1ccc([N+](=O)[O-])o1` [JSF-2827, N'-(benzo[b]thiophene-2-carbonyl)-5-nitrofuran-2-carbohydrazide], the MIC in [2] is 0.75 µM (≈ 0.248 µg/mL).
As to `O=C(NNC(=O)c1sc2cc(Cl)ccc2c1Cl)c1ccc([N+](=O)[O-])o1` [JSF-3269], the MIC is 16 µM (≈ 6.4 µg/mL) with Staphylococcus aureus; 1.9 to 3.8 µM (≈ 0.76 to 1.52 µg/mL) in data set [2]; “the same MIC as versus the NCTC 7171 strain” with E. faecium EN 2966; above 120 µM against Klebsiella pneumoniae; above 120 µM against Pseudomonas aeruginosa; above 120 µM against Acinetobacter baumannii. For the same compound, on CYP1A2, the “inhibition of human cytochrome P450 1A2” value is recorded as “not a significant inhibitor”. For the same compound, in the data set with E. faecium NCTC 7171 [3], the “intracellular release of NO• (nitrite in supernatant)” value is “no evidence was found to support the intracellular release of NO•”. The “exposure (AUC0-24h) dose proportionality” value in [4] (mice, 50, 150 and 300 mg/kg po) was “appeared to plateau between 150 and 300 mg/kg”. Further, in data set [4] (mice, doses up to the highest level tested of 300 mg/kg po), the dose tolerability result was “tolerated”. Moreover, the MBC in the data set with E. faecium NCTC 7171 [5] lay within 7.7 to 15 µM (≈ 3.08 to 6 µg/mL). The “inhibition of human cytochrome P450 2C19” value against CYP2C19 is “not a significant inhibitor”. The “inhibition of human cytochrome P450 2D6” value at CYP2D6 is on record as “not a significant inhibitor”. The “binding to mouse plasma” value in data set [6] is listed as 99.99%. Further, the “binding to human plasma” value in [7] is 99.3%. For the same compound, the “inhibition of human cytochrome P450 3A4” value against CYP3A4 is listed as “not a significant inhibitor”. Further, the “inhibition of human cytochrome P450 2C9” value on CYP2C9 was “not a significant inhibitor”.
Regarding `O=C1CN(/N=C/c2ccc([N+](=O)[O-])o2)C(=O)N1` [nitrofurantoin], the “in vitro efficacy versus E. faecium” value in the data set on E. faecium is recorded as “limited in vitro efficacy”.
